GPR7 antag: GPR7 receptor antagonists, primary screen, cell-based, fluorescence, single concentration | Neuropeptides B/W receptor type 1 (Homo sapiens), P48145 | GPR7-expressing cells, fluorescence antagonist assay | inhibition, % at 4.4 µM | 290,000 tested, 1.1% active; in the data active = inhibition above about 16%, passing the limit was not always enough;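 note: cells stimulated with the agonist NPW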
Target sequence (P48145 whole entry, looked up): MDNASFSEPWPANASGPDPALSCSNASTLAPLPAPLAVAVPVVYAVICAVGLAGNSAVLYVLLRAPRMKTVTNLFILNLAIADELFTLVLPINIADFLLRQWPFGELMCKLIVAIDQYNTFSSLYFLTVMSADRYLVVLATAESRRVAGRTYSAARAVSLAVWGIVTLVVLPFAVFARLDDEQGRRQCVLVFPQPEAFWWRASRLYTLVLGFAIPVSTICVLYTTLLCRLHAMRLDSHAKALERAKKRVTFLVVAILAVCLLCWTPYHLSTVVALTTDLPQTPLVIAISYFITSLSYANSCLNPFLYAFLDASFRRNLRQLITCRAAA
TAAR1 antag: human TAAR1 antagonists, primary screen, Fluo-8 calcium fluorescence, CHO RD-HGA16 cells | inhibition, % at 3 µM | 360,000 tested, 1.5% active | AID 624466, 2012 | antagonist | Trace amine-associated receptor 1 (Homo sapiens), Q96RJ0;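 active = inhibition above a per-plate cutoff, the mean inhibition of test compounds on that plate plus 3 SD, cut at about 49% in these data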
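test system = CHO RD-HGA16 cells bearing hTAAR1 | replication = singlicate | controls = DMSO-only wells and EC80 β-PEA-stimulated wells | reagent = EC80 β-phenethylamine stimulus | read-out basis = percent inhibition of PEA-evoked calcium signal, max/basal emission ratio | schedule = seeding 17-24 h prior, 75-min 37 °C, 30-min RT dye loading | signal = kinetic Fluo-8 calcium fluorescence measurement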
OX1R antag-1: antagonists of human orexin 1 receptor (OX1R); Orexin/Hypocretin receptor type 1 (Homo sapiens), O43613; OX1R-expressing cells, FRET antagonist read-out; inhibition, % at 6.6 µM; 330,000 tested, 1.8% active; AID 485270, 2010; in the data active = inhibition mostly above about 38%, no sharp cut-off; inactive = mostly below about 40%
Target sequence (O43613 whole entry, looked up): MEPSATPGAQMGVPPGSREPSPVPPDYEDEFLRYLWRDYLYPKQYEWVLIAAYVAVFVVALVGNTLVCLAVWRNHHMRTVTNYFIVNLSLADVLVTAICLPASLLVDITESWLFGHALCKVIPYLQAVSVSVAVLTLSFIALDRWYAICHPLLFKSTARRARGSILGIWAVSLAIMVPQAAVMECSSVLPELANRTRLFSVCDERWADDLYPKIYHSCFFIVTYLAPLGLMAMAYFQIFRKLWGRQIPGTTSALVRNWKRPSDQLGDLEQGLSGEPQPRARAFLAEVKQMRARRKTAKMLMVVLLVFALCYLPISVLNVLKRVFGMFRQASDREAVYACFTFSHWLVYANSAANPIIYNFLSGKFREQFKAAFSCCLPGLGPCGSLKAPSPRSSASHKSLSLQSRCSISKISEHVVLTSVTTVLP
TAAR1 agonist: human TAAR1 agonists, primary screen, Fluo-8 calcium fluorescence, CHO RD-HGA16 cells; 360,000 tested, 0.99% active; Trace amine-associated receptor 1 (Homo sapiens), Q96RJ0; vehicle wells 0%, saturating PEA agonist 100%; AID 624467, 2012; activation, % at 3 µM;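 active = activation above the mean activation of all test compounds in the run plus 3 SD, cut at about 38% in these data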
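Test system: RD-HGA16 (CHO) cells co-expressing Gα16 and hTAAR1; dosing: one-point dosing at 3 µM (nominal); timing: 17-24 h seeding, 75 min 37 °C dye, 30 min RT; signal: kinetic Fluo-8 calcium fluorescence; read-out basis: % activation relative to PEA EC100 response; controls: DMSO and PEA EC100; replicates: n 1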
OX1R antag-2: OX1R (HCRTR1) antagonists, primary screen, fluorescence, CHO/OX1R cells, Fluo-8 calcium, orexin A; Orexin/Hypocretin receptor type 1 (Homo sapiens), O43613; Fluo-8 calcium fluorescence; inhibition, % at 5 µM; 330,000 tested, 0.43% active;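 active = inhibition above its plate's threshold, mean inhibition of all tested compounds on the plate plus 3 SD, cut at about 37% in these data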
CHO parental Ca: ATP-evoked calcium signal inhibitors, parental CHO, primary screen, counter-screen for OX1R antagonist project, cell-based, fluorescence, Fluo-8 calcium dye; parental CHO-K1, ATP-induced calcium, Fluo-8 fluorescence; inhibition, % at 5.6 µM; 330,000 tested, 0.63% active; AID 463079, 2010;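 active = inhibition above that plate's mean sample inhibition plus 3 SD, cut at about 26% in these data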
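Material – parental CHO cells · Reagent – ATP stimulus · Compound – single nominal dose of 5.6 µM per compound · Detection – Fluo-8 fluorescence · Read-out basis – percent inhibition of calcium signal · Controls – ATP-challenged DMSO wells low, unchallenged DMSO wells high · Repeats – no replicates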
nonsel antag count: nonselective antagonists in TAAR1 counter-screen cells, counter-screen for hTAAR1 antagonist project, cell-based, fluorescence, calcium; 2,400 tested, 77% active; shares compounds with TAAR1 antag; counterscreen cell line, antagonist mode; inhibition, % at 3 µM; AID 651780, 2012; in the data active = inhibition above about 22%;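 note: CHO-Ga16 host cells stimulated with ATP at an EC80 level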
TAAR1 antag conf: human TAAR1 antagonists, retest of hits, confirmation, cell-based, fluorescence. shares compounds with TAAR1 antag. TAAR1-expressing cells, fluorescence antagonist read-out. inhibition, % at 3 µM. 2,400 tested, 40% active. AID 651785, 2012; in the data active = inhibition above about 49%;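 note: CHO-Ga16 host cells challenged with agonist PEA near its EC80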
Ga16 nonsel ag: calcium activation in Ga16-expressing cells, counter-screen for TAAR1 antagonist project, cell-based, fluorescence | shares compounds with TAAR1 antag | AID 651953, 2012 | 2,400 tested, 18% active | agonist counterscreen | activation, % at 3 µM; in the data active = activation above about 12%
TAAR1 ag counter: TAAR1 activation by candidate antagonists – cell-based, fluorescence, counter-screen for TAAR1 antagonist project. shares compounds with TAAR1 antag. hTAAR1 cell line, agonist mode. activation, % at 3 µM. 2,400 tested, 2% active. AID 651955, 2012; in the data active = activation above about 37%;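 note: CHO cells stably expressing TAAR1 with calcium dye readout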
Hits are given with their value; i = inactive; nt = no result shown. In the library only some 4.5% were active in any assay of this set; here they are far more common.

SMILES	GPR7 antag	TAAR1 antag	OX1R antag-1	TAAR1 agonist	OX1R antag-2	CHO parental Ca	nonsel antag count	TAAR1 antag conf	Ga16 nonsel ag	TAAR1 ag counter
CC1=C(C(=O)N(C(C)C)C(C)C)CC(CC(=O)NCc2cccc3ccccc23)C(=O)N1Cc1ccccc1 (stereo not drawn)	nt	i	nt	i	nt	nt	nt	nt	nt	nt
COc1ccc(S(=O)(=O)Cc2ccc(C(=O)N3CCN(c4cccc(C)c4)C(C)C3)o2)cc1 (stereo not drawn)	i	59	i	i	i	i	31	i	i	i
O=C(Nc1cccc(C(=O)Nc2ccc(Br)cc2)c1)c1ccccc1	i	76	i	i	i	i	44	57	i	i
COc1ccc(C2CC(=O)C(c3cccc(C)c3)=CN2Cc2ccccc2)cc1 (stereo not drawn)	nt	66	nt	i	nt	nt	22	i	i	i
COc1ccc(S(=O)(=O)N2CCN(CC(=O)c3[nH]c(C)c(C(C)=O)c3C)CC2)cc1OC	nt	i	i	i	i	i	nt	nt	nt	nt
Cc1ccc(S(=O)(=O)N2CCOCC2)cc1C(=O)Nc1ccc(-c2cn3ccsc3n2)cc1	i	74	i	i	i	i	30	75	i	i
CCOc1ccc(N(C(C)C(=O)N/N=C(\C)c2cccc(NC(=O)c3ccccc3)c2)S(C)(=O)=O)cc1 (stereo not drawn)	i	53.6	i	i	i	i	29.2	i	i	i
Cc1cc(C(=O)CSc2ccc(Cl)cc2)cc(C)c1OC(=S)N(C)C	i	63	i	i	i	i	i	i	i	i
Cc1cc(OCC(=O)OCC(=O)Nc2cc(S(=O)(=O)N3CCOCC3)ccc2Cl)ccc1Cl	nt	64	i	i	i	i	36	i	14	i
CCC(C)Sc1ccc(-c2nc3ccc(C)cn3c2NCc2ccccc2)cc1 (stereo not drawn)	nt	72	i	i	i	i	39	57	i	i
CCC(=O)c1ccc(OCc2ccccc2)c(OC)c1	i	i	i	i	i	i	nt	nt	nt	nt
Cc1sc2ncnc(N3CCC(C(=O)NNC(=O)COc4ccc(Cl)cc4)CC3)c2c1C	nt	70	nt	i	nt	nt	38	i	12	i
COc1cccc(NC(=O)NCc2ccccc2Cl)c1	nt	i	i	i	i	i	nt	nt	nt	nt
CCCCCCCCN1C(=O)[C@@H](CC(=O)N2CCCC2)C[C@@]2(C(=O)OC)C1=C[C@H](C1CCCC1)O[C@@H]2C	nt	i	nt	i	nt	nt	nt	nt	nt	nt
O=C(Nc1ccccc1)N1CCCN(Cc2ccccc2F)C1	i	i	i	i	i	i	nt	nt	nt	nt
Cc1ccc(CSCC(=O)Nc2cc(S(=O)(=O)N3CCOCC3)ccc2OCC(F)(F)F)cc1	nt	81	nt	i	nt	nt	i	62	i	i
COc1ccc(C(=O)Cn2nnc(-c3ccccc3NC(=O)c3ccco3)n2)cc1	i	55	i	i	i	i	i	i	i	i
O=C1CCCc2c1oc1c2CCCC1	nt	i	nt	i	nt	nt	nt	nt	nt	nt
c1ccc(COc2cccc(-c3cc4nc(NCCc5ccncc5)ccn4n3)c2)cc1	nt	71	nt	i	nt	nt	38	51	i	i
COc1ccc2cc(-c3cc(C(=O)OCC(=O)NC4CCS(=O)(=O)C4)c4ccccc4n3)ccc2c1 (stereo not drawn)	i	58.9	i	i	i	i	40.9	51.4	11.8	i
COc1ccc(C(=O)/C=C/C(=O)N(CC(=O)NC2CCCCC2)Cc2ccccc2OC)c(O)c1	i	i	nt	i	nt	nt	nt	nt	nt	nt
O=C1CCCN2N=C(SCC(=O)Nc3cccc(Cl)c3)SC2=N1	i	i	i	i	i	i	nt	nt	nt	nt
Cc1nn(-c2ccccc2)c(C)c1NC(=O)COC(=O)CCCOc1ccccc1	nt	57	i	i	i	i	i	i	i	i
COc1cccc(CNC(=O)[C@H]2CCCN2C(=O)[C@H]2CCCN2S(=O)(=O)c2cccc(C)c2)c1	nt	i	nt	i	nt	nt	nt	nt	nt	nt
COC(=O)/C=C1\OC(C)c2ccccc21 (stereo not drawn)	nt	i	nt	i	nt	nt	nt	nt	nt	nt
SMILES	GPR7 antag	TAAR1 antag	OX1R antag-1	TAAR1 agonist	OX1R antag-2	CHO parental Ca	nonsel antag count	TAAR1 antag conf	Ga16 nonsel ag	TAAR1 ag counter
O=C(Cc1n[nH]c(=O)c2ccccc12)OCC(=O)N(Cc1ccccc1)Cc1ccccc1	i	57	i	i	i	i	i	i	i	i
CC(=O)c1ccc(NC(=O)c2ccn(C(=O)OCC(C)C)n2)cc1	i	i	i	i	i	i	nt	nt	nt	nt
Cc1c(C)c2c(OCC(=O)NCc3ccco3)cc3c(c2oc1=O)CCC(C)(C)O3	i	i	i	i	i	i	nt	nt	nt	nt
CC(C)(C)NC(=O)C(c1ccc(C#N)cc1)n1c(=O)c(-c2ccco2)nc2ccccc21 (stereo not drawn)	nt	i	nt	i	nt	nt	nt	nt	nt	nt
O=C1c2ccccc2C(Nc2ccc3c(c2)OCCO3)N1Cc1ccc2c(c1)OCO2 (stereo not drawn)	i	63	i	i	i	i	i	i	i	i
COc1ccc(NS(=O)(=O)c2cc(NC(=O)c3cc(=O)c4ccccc4o3)ccc2OC)cc1	i	64	i	i	i	i	27	53	i	i
O=C(CCCCCN1C(=O)[C@@H]2Cc3ccccc3CN2C1=O)Nc1cccc(F)c1	i	67	i	i	i	i	42	60	13	i
O=C(N/N=C/c1ccccn1)c1ccc(Cl)cc1	i	i	i	i	i	i	nt	nt	nt	nt
COc1ccc(/C=C2\SC(=S)N(NS(=O)(=O)c3ccc(C)cc3)C2=O)c(OC)c1	i	68.5	60.0	i	i	i	i	i	i	i
Cc1cc(C(=O)NCCN2C(=O)S/C(=C\c3cccs3)C2=O)ccc1[N+](=O)[O-]	i	57	i	i	i	i	38	i	i	i

Compound activity: PubChem BioAssay, The Scripps Research Institute Molecular Screening Center
